Calls of active or inactive are those of the source. No cut-off for these calls is given here.
Legend:
HT-22 [1] = assay: Neuroprotective activity in mouse HT22 cells assessed as inhibition of amyloid beta-induced cytotoxicity by measuring cell viability at 10 uM after 18 hrs by MTT assay; type: functional; details: HT-22, 18 h
Procedure, shortened: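 Aβ peptide was pretreated in HFIP, dried to a film, redissolved in DMSO, and aggregated at 200 µM in PBS for 24 h at 4 °C. HT22 cells (5000/well) were exposed the next day to 2 µM aggregated Aβ plus 10 µM compound for 18 h. Viability was read by MTT at 570 nm, and percent inhibition was calculated against Aβ with vehicle. Triplicate.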

[2] = target: Advanced glycosylation end product-specific receptor (Homo sapiens) (UniProt Q15109); assay: Inhibition of human RAGE-amyloid beta-42 interaction at 4 uM preincubated for 30 mins measured after 1 hr by FRET assay relative to control
Procedure, shortened: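 Biotinylated human RAGE (2.5 µg) was premixed with 200 ng Cy3-streptavidin in PBS for 30 min at rt. Aβ42-FITC (50 µL of 40 nM) and compound (50 µL of 4 µM) were then added, in 200 µL final volume with 0.1% DMSO. Fluorescence was read 1 h later. FRET efficiency was computed from donor emission with and without acceptor, and percent inhibition was taken against vehicle. Triplicate.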

HT-22 [3] = assay: (§1) Cytotoxicity against mouse HT22 cells assessed as cell viability at 10 uM after 18 hrs by MTT assay; type: cell-based; details: ht-22, 18 h, 10 µM
Procedure, shortened: (§2)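 HT22 cells were grown in DMEM with 10% FBS and penicillin/streptomycin at 37 °C in 5% CO2, and seeded at 5000 cells/well. Next day they were exposed to 10 µM compound for 18 h. MTT was then added for 3 h, formazan dissolved in acidic 2-propanol, and OD read at 570 nm. Viability is blank-corrected absorbance relative to control. Run in triplicate.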

Mus musculus [4] = assay: Antialzheimer activity in APPsw/PS1 transgenic mouse assessed as reduction of total amyloid beta 1-40 level in brain homogenates at 50 mg/kg, po administered every 2 days for 4 weeks by ELISA; type: functional, organism-based
Procedure, shortened: (§3)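 Male APPsw/PS1 mice, 34 weeks old (n = 4–5), dosed by gavage at 50 mg/kg every 2 days for 4 weeks. Total Aβ1–40 and Aβ1–42 were measured by ELISA kit. Results given as mean ± SD.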

Mus musculus [5] = assay: Antialzheimer activity in APPsw/PS1 transgenic mouse assessed as reduction of total amyloid beta 1-42 level in brain homogenates at 50 mg/kg, po administered every 2 days for 4 weeks by ELISA; type: functional, organism-based; procedure, shortened: as §3
Mus musculus [6] = assay: Toxicity in APPsw/PS1 transgenic mouse at 50 mg/kg, po administered every 2 days for 4 weeks; type: organism-based; details: in vivo
Mus musculus [7] = assay: Antialzheimer activity in APPsw/PS1 transgenic mouse assessed as reduction of total amyloid beta 1-40 level in brain homogenates at 50 mg/kg, po administered every 2 days for 4 weeks by ELISA
Mus musculus [8] = assay: Antialzheimer activity in APPsw/PS1 transgenic mouse assessed as reduction of total amyloid beta 1-42 level in brain homogenates at 50 mg/kg, po administered every 2 days for 4 weeks by ELISA
[9] = Solubility of the compound in water; type: physicochemical; details: buffer
[10] = as §1; type: cell-based, HT-22; details: HT22 cells, read-out: Activity; procedure, shortened: as §2

Chain of Advanced glycosylation end product-specific receptor (Homo sapiens) (Q15109 whole entry): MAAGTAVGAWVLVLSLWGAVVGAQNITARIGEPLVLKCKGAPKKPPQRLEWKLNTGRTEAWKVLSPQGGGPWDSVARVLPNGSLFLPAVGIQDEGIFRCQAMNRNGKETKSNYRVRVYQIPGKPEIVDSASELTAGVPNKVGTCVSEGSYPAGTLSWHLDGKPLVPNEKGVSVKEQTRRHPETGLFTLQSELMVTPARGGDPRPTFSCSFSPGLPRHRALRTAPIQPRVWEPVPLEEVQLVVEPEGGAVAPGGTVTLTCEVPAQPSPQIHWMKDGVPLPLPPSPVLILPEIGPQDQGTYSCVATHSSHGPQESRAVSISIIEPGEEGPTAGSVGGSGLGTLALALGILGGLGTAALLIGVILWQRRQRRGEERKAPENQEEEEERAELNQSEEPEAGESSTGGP

Row | inhibition [2] | solubility [9] | SMILES | inhibition at 10 µM (HT-22 [1]) | Activity (HT-22 [3]) | Activity (Mus musculus [4]) | Activity (Mus musculus [5]) | Activity (Mus musculus [6]) | Activity (Mus musculus [7]) | Activity (Mus musculus [8]) | viability at 18 h, 10 µM [10]
1 | 40% | – | CC(C)(C)OC(=O)N1CCN(CCCOc2ccc(-c3nc4ccc(Oc5ccc(Cl)cc5)cc4o3)cc2)CC1 | 65% | Non-toxic | Active | Active | Non-toxic | Active | Active | –
2 | 25.1% | Insoluble | Clc1ccc(Oc2ccc3nc(-c4ccc(OCCCN5CCN(c6ncccn6)CC5)cc4)oc3c2)cc1 | – | – | – | – | – | – | – | 25.1%
3 | 24.6% | – | CC(C)(C)OC(=O)N1CCN(CCOc2ccc(-c3nc4ccc(Oc5ccc(Cl)cc5)cc4o3)cc2)CC1 | 50.6% | Non-toxic | – | – | – | – | – | –
4 | 21% | – | CC(C)(C)OC(=O)N1CCN(CCCOc2ccc(-c3nc4ccc(Oc5ccc(F)cc5)cc4o3)cc2)CC1 | 62.3% | – | – | – | – | – | – | 15.2%
5 | inactive | Insoluble | Clc1ccc(Oc2ccc3nc(-c4ccc(OCCCN5CCN(c6ccccc6)CC5)cc4)oc3c2)cc1 | – | Non-toxic | – | – | – | – | – | –
6 | 5.1% | Insoluble | Clc1ccc(Oc2ccc3nc(-c4ccc(OCC5CCN(Cc6ccccc6)CC5)cc4)oc3c2)cc1 | – | – | – | – | – | – | – | 82.4%
7 | 25.9% | – | CC(C)OC(=O)N1CCN(CCCOc2ccc(-c3nc4ccc(Oc5ccc(Cl)cc5)cc4o3)cc2)CC1 | 54.4% | Non-toxic | – | – | – | – | – | –
8 | inactive | Insoluble | Clc1ccc(Oc2ccc3nc(-c4ccc(OCCCN5CCC(c6ccccc6)CC5)cc4)oc3c2)cc1 | – | Non-toxic | – | – | – | – | – | –
9 | 22.8% | – | CC(C)(C)OC(=O)N1CCN(CCCOc2ccc(-c3nc4ccc(Oc5cccc(C(F)(F)F)c5)cc4o3)cc2)CC1 | 56.2% | Non-toxic | – | – | – | – | – | –

— ChEMBL document CHEMBL3593222, “6-Phenoxy-2-phenylbenzoxazoles, novel inhibitors of receptor for advanced glycation end products (RAGE)” (Bioorg Med Chem, 2015)
